# Only some compounds are listed: those with a hit (about 3.8% of all), similar ones and a draw of the others.
# FN deposit inh – inhibitors of fibronectin matrix deposition, primary screen, AH1F cells, Alexa488-fibronectin fluorescence, plate reader | AH1F fibroblasts, overnight | inhibition, % at 12.6 µM | 350,000 compounds, 0.086% hits;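 active means mean inhibition across replicates of 30% or more, regardless of how many single replicates reach that level; inconclusive means mean under 30% yet at least half of replicates reach 30%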;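 further: positive control wells lacked labelled fibronectin entirely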
#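 Material: AH1F fibroblast monolayer depositing Alexa488-labelled fibronectin into matrix | Input: 10000 AH1F cells/well | Medium: DMEM plus 2% serum, read in PBS | Reagent: Alexa488-fibronectin, 24 nM final in well | Compound dosing: One dose per compound, pinned | Schedule: 1 h adhesion, overnight exposure | Measured by: Fluorescence at 485 nm excitation, 525 nm emission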
# ARNT TACC3 PPI – disruptors of ARNT/TACC3 protein interaction, primary screen, biochemical, AlphaScreen, single concentration | inhibition, % at 9.99 µM | AID 623870, 2012 | 390,000 compounds, 0.66% hits | AlphaScreen His-ARNT PAS-B/GST-TACC3 binding, luminescence; TACC3 fragment carries E629A point mutation;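 active means mean inhibition of replicates at least 50% and at least half of replicates each reaching 50%; inconclusive means half or more replicates reach 50% but mean below 50%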;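 further: 0% = complete ARNT plus TACC3 wells and 100% = ARNT alone without TACC3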
# FGF22 binding – binders of human FGF22 protein, primary screen, FGF22 synaptogenesis inhibitor project, biophysical, thermal shift, single point; Fibroblast growth factor 22 (Homo sapiens), Q9HCT0; recombinant FGF22 thermal shift, SYPRO orange fluorescence; percent of sucrose octasulfate shift, DMSO zero; activity (Tm shift, normalised), % at 9.99 µM; 340,000 compounds, 1.5% hits; AID 651658, 2012;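 active means mean Tm shift, scaled 0 neutral to 100 positive control, at about 1.3% or above, every replicate too, limit read from the data; inconclusive means no clear call, values can overlap the other calls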
# Target sequence (Q9HCT0 whole entry, looked up): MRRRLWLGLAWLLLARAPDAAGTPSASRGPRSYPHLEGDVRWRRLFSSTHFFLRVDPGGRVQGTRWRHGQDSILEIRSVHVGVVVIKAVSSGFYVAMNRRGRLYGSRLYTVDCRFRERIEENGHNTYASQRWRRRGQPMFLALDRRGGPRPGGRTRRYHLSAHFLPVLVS
# DENV2 CPE rescue – inhibitors of DENV2 cytopathic effect, primary screen, cell-based, plate reader, single concentration; CPE inhibition, % at 9.99 µM; AID 651640, 2012; 350,000 compounds, 1.7% hits; DENV2-infected cells, cytopathic effect rescue; in the data active means CPE inhibition above about 20%, passing the limit was not always enough; inconclusive means no clear call, values can overlap the other calls; tested in BHK-21 cells;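 further: 0% = median of neutral control wells and 100% = median of positive control wells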
# SIRT5 block – SIRT5 desuccinylase inhibitors, primary screen, biochemical, fluorescence imaging, single point, set 5; Purified SirT5, succinyl-peptide AMC, trypsin-coupled fluorescence; inhibition, % at 15 µM; 330,000 compounds, 1.1% hits; AID 652115, 2013; in the data active means inhibition above about 15%; inconclusive means no clear call, values can overlap the other calls
# Target sequence (Q9NXA8 whole entry, looked up): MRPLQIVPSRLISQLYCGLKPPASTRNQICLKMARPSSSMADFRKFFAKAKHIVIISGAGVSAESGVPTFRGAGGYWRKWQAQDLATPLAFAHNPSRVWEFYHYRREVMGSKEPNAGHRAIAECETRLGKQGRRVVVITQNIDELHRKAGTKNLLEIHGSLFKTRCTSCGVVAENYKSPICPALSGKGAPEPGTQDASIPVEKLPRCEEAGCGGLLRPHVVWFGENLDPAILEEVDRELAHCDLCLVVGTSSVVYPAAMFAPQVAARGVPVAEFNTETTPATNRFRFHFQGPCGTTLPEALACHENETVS
# XiGFP reactiv – activators of inactive X chromosome reactivation, primary screen, imaging, XiGFP fibroblasts, GFP high-content imaging, set 2; 360,000 compounds, 0.055% hits; XiGFP mouse fibroblasts, % GFP-positive cells imaging, 3 d; cells co-treated with 5-aza-dC sensitizer; scaled so ellipticine positive control = 100%; activation, % at 7.58 µM;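 active means mean normalized replicate activation at least 10% and every replicate at or above 10%; inconclusive means only one of the two criteria met; inactive means mean below 10% and not all replicates reach 10%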;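 further: 0% = median of on-plate neutral control wells and 100% = ellipticine 6 µM median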
#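 Assay system – SV40-immortalized XiGFP fibroblast cells, line 68-5-11 · Buffer or medium – DMEM supplemented with 5-aza-dC as sensitizing agent · Dosing – one concentration, pinned · Benchmarks – positive control ellipticine, 6 µM final · Times – 3 days compound exposure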
# The depositor's hits bear a star; i = inactive; ? = inconclusive; . = no result given.
SMILES,FN deposit inh,ARNT TACC3 PPI,FGF22 binding,DENV2 CPE rescue,SIRT5 block,XiGFP reactiv
CSc1ccc(OC2CCCCC2NS(=O)(=O)c2ccc(Cl)cc2)cc1 (stereo not given),10.7,-11.6,-0.1,-1.5,-4.3,-0.1
O=C(CCN1CCCCC1)NCC[C@H]1CC[C@H](NC(=O)Nc2ccc(F)cc2)[C@H](CO)O1,.,-5.6,0.1,3.9,-1.9,0.4
CN(CCCn1ccc(NC(=O)OCc2ccccc2)nc1=O)Cc1ccco1,.,.,-0.2,-8.0,25.2*,-0.1
CC(=O)N(C)C[C@H]1[C@H](c2ccc(-c3ccccc3F)cc2)[C@@H](CO)N1C(C)=O,.,-4.0,0.1,31.7*,-1.1,0.0
CCC(=O)N1CCCCN2[C@H](CO)[C@@H](c3ccc(-c4cccc(C#N)c4)cc3)[C@H]2C1,.,1.7,-0.3,4.4,10.7,0.1
NC(N)=NC(N)=Nc1ccc2ccccc2c1,7.8,10.7,43.9*,-4.3,2.0,0.2
C[C@H](CO)N1C[C@H](C)[C@H](CN(C)S(=O)(=O)c2cccs2)OCCCC[C@H](C)Oc2ccc(NS(=O)(=O)c3ccc(F)cc3)cc2C1=O,-10.1,0.7,-0.3,30.9*,6.8,0.1
OC(CNC1CCCc2ccccc21)COc1c(Cl)cccc1Cl (stereo not given),42.0*,5.7,44.5*,4.0,-5.2,0.0
CC(=C/c1ccccc1)/C=N/Nc1nc(N2CCCCC2)nc(N2CCCCC2)n1,-0.3,3.1,0.1,63.6*,-2.0,-0.1
O=S(=O)(c1cccc(F)c1)N1CC[C@@H]2[C@H](CO)Nc3ccc(C#Cc4ccccc4F)cc3[C@@H]21,-2.4,-2.6,0.2,23.7*,2.6,0.1
CCC(=O)N1[C@@H](CO)[C@H](c2ccc(-c3ccccc3OC)cc2)C12CN(C(C)=O)C2,.,.,-0.2,-7.8,5.7,0.2
CS(=O)(=O)N[C@@H]1C[C@@H]2O[C@@H](CO)CC[C@@H]2O[C@@H]1CCc1ccc(-c2ccccc2F)cc1,.,.,.,21.4*,2.6,.
C[C@@H]1CN([C@@H](C)CO)S(=O)(=O)c2ccc(-c3ccccc3)cc2O[C@@H]1CN(C)S(C)(=O)=O,-6.5,8.8,-0.1,-2.1,-2.0,-0.8
CO[C@@H]1CN(C)C(=O)c2cc(NC(=O)c3cc(C)on3)ccc2OC[C@H](C)N(CC2CC2)C[C@H]1C,-9.8,-2.8,0.0,-5.8,1.4,0.2
C[C@H](CO)N1C[C@H](C)[C@H](CN(C)S(C)(=O)=O)OCCCC[C@H](C)Oc2ccc(NS(C)(=O)=O)cc2C1=O,.,-2.3,0.2,-7.5,.,0.1
CN(C)C(=O)c1cccc(-c2ccccc2[C@H]2[C@H](C#N)N(C(=O)C3CC3)[C@H]2CO)c1,1.8,.,-0.1,6.4,2.6,0.2
Cc1ccc(/C=C/C(=O)O)cc1S(=O)(=O)Nc1ccccc1C(=O)O,.,-12.3,43.5*,5.1,-0.1,0.0
CN(C(=O)CC1C(=O)NCCN1Cc1ccccc1C(F)(F)F)C1CCOCC1 (stereo not given),3.2,4.7,-0.2,6.6,31.7*,0.0
Cc1ccc(-c2nc(NCCN(C)C)c3ccccc3n2)cc1,5.5,6.8,-0.2,6.4,-1.3,0.0
CCc1nc2ccc(C(=O)N(CC)CCN(C)C)cn2c1N(C)C(=O)c1cccc(OC)c1,-0.8,.,-0.2,26.4*,.,0.0
Cc1c(Cl)cccc1NC(=O)CC1Sc2ccccc2NC1=O (stereo not given),0.8,-3.7,-0.3,0.8,-6.0,0.0
Cc1ccc(-c2ccc([C@H]3[C@@H](CO)N4CCCCN(S(=O)(=O)c5cccc(C)c5)C[C@@H]34)cc2)cc1,.,1.0,0.6,3.9,-3.1,.
Cc1cc(C(F)(F)F)c2c(N)c(C(=O)NCc3ccc(Cl)cc3)sc2n1,-14.0,.,43.4*,-7.6,.,-0.1
COc1ccc(-c2ccc([C@@H]3[C@H](CO)N4CCCCN(C(=O)NC(C)C)C[C@@H]34)cc2)cc1,.,-4.8,0.0,63.9*,0.3,-0.1
C[C@@H]1CN([C@H](C)CO)C(=O)Cc2cc(NS(C)(=O)=O)ccc2O[C@H]1CN(C)C(=O)Nc1ccc(C(F)(F)F)cc1,.,-0.4,0.2,-5.4,4.2,-0.2
SMILES,FN deposit inh,ARNT TACC3 PPI,FGF22 binding,DENV2 CPE rescue,SIRT5 block,XiGFP reactiv
O=C(Nc1ccc2c(c1)[C@@H]1C[C@H](CC(=O)N3CCc4ccccc4C3)O[C@H](CO)[C@@H]1O2)NC1CCCC1,.,-7.0,0.2,-3.2,-3.2,0.1
Cc1noc(C)c1NC(=O)N(C)C[C@H]1Oc2c(NC(=O)C3CCCCC3)cccc2C(=O)N([C@@H](C)CO)C[C@@H]1C,.,-1.6,0.1,10.4,0.5,0.0
CCC(c1ccccc1)C(CC)c1cc(O)c(O)c(O)c1 (stereo not given),-8.8,4.7,43.0*,9.8,7.4,0.3
CCS(=O)(=O)N1CCCC(C(=O)NCCc2ccccc2)C1 (stereo not given),1.3,0.2,.,.,.,.
C[C@@H]1CN([C@H](C)CO)S(=O)(=O)c2ccc(C#Cc3ccc(F)cc3)cc2O[C@H]1CN(C)C(=O)NC1CCCCC1,13.2,4.6,-0.5,0.4,18.1*,-0.3
C[C@@H]1CN([C@@H](C)CO)S(=O)(=O)c2ccc(C#Cc3ccccc3F)cc2O[C@H]1CN(C)C(=O)Cc1cccnc1,16.0,1.5,-0.8,-2.4,5.2,0.0
O=C(NN1C(=O)/C(=C/C=C/c2ccco2)SC1=S)c1ccccc1O,-1.2,44.9,0.2,6.5,45.7*,-0.1
CN(C)CC(=O)Nc1ccc2c(c1)[C@@H]1C[C@@H](CC(=O)NC3CCCCC3)O[C@H](CO)[C@@H]1O2,.,-4.7,-0.3,85.7*,-1.6,0.1
Cc1ccccc1NC(=O)/C=C/c1cccs1,1.7,3.1,43.1*,4.4,2.3,-0.1
CN1C(=O)/C(=C/c2ccc(C(=O)Nc3ccc(O)cc3C(=O)O)cc2)SC1=S,9.3,-1.8,-0.1,-2.5,28.0*,-0.1
COc1cc(Nc2ncc3c(n2)CCN(C(=O)Nc2ccc(C(C)C)cc2)C3)cc(OC)c1OC,9.5,.,0.0,-8.6,18.3*,-0.1
O=C(NCCN1CCCC1)[C@H]1N[C@H]2c3ccc(-c4ccccc4)c(=O)n3C[C@H]2[C@@H]1CO,.,3.8,0.2,85.0*,-13.0,0.0
Cn1c(=O)c2c(ncn2CC(=O)NC(C)(C)C)n(C)c1=O,.,2.1,0.2,1.6,-4.7,.
CCCN1C[C@@H](C)[C@H](OC)CN(C)C(=O)c2cc(NS(=O)(=O)c3ccccc3)ccc2OC[C@H]1C,-0.8,6.4,-0.2,-4.5,1.3,0.2
O=C(O)c1ccccc1C(=O)N1N=C2/C(=C/c3cccc([N+](=O)[O-])c3)CCCC2C1c1cccc([N+](=O)[O-])c1 (stereo not given),2.6,-0.6,2.3*,-15.1,23.8*,-0.1
C=CCOc1c(Cl)cc(Cl)cc1S(=O)(=O)NCCO,-2.3,3.8,0.1,76.7*,.,0.1
CC(=O)OCC1OC(n2ccc3ccccc32)C(OC(C)=O)C(OC(C)=O)C1OC(C)=O (stereo not given),12.6,-8.6,.,.,.,.
CCn1ccnc1CN(C)C(=O)CC1C(=O)NCCN1Cc1c(F)cccc1Cl (stereo not given),.,2.5,0.8,-4.4,19.4*,0.0
CC(=O)Nc1ccc2c(c1)CC(=O)N(C)C[C@@H](C)[C@H](CN(C)C(C)=O)O2,-18.4,.,.,.,.,0.2
CN1CCN(S(=O)(=O)c2cc([N+](=O)[O-])ccc2Cl)CC1,-2.3,0.9,43.2*,1.6,-2.6,0.1
N#CC1(Nc2ccc(C(=O)O)cc2)CCCC1,-7.5,-7.8,0.0,0.1,0.4,0.1
CNC[C@@H]1OCCCC[C@@H](C)Oc2ccc(NC(=O)CCCN(C)C)cc2C(=O)N([C@@H](C)CO)C[C@H]1C,.,-0.4,0.0,?,-2.7,-0.1
Cc1ccc(S(=O)(=O)N(C)C[C@@H]2Oc3ccc(NC(=O)Nc4cccc5ccccc45)cc3CC(=O)N([C@@H](C)CO)C[C@@H]2C)cc1,.,7.7,0.0,-8.1,-2.2,-0.4
COc1ccc(NC(=O)N(C)C[C@@H]2Oc3ccc(NC(=O)C4CCCCC4)cc3CC(=O)N([C@@H](C)CO)C[C@@H]2C)cc1,-2.9,-5.8,0.0,0.8,-1.4,-0.6

# Screening results deposited in PubChem BioAssay by Broad Institute.
